From ChEMBL document CHEMBL1145855, “Computer-aided selection of potential antihypertensive compounds with dual mechanism of action” (J Med Chem, 2003) come the findings set out here.

By IC50 is commonly meant the concentration at which inhibition is half-maximal. Low values mean inhibition by little substance, high ones a need for much substance. What is called inhibition is the change of the read-out against control, counted positive when it falls. A high value points to a strong effect.

Assay [1] concerns the target Angiotensin-converting enzyme (Homo sapiens, UniProt P12821). Put plainly: Inhibitory activity against Angiotensin I converting enzyme (ACE) from human blood serum.
Assay [2] concerns the target T1, Angiotensin-converting enzyme (Rattus norvegicus, UniProt P47820).
T1 sequence (P47820 whole entry): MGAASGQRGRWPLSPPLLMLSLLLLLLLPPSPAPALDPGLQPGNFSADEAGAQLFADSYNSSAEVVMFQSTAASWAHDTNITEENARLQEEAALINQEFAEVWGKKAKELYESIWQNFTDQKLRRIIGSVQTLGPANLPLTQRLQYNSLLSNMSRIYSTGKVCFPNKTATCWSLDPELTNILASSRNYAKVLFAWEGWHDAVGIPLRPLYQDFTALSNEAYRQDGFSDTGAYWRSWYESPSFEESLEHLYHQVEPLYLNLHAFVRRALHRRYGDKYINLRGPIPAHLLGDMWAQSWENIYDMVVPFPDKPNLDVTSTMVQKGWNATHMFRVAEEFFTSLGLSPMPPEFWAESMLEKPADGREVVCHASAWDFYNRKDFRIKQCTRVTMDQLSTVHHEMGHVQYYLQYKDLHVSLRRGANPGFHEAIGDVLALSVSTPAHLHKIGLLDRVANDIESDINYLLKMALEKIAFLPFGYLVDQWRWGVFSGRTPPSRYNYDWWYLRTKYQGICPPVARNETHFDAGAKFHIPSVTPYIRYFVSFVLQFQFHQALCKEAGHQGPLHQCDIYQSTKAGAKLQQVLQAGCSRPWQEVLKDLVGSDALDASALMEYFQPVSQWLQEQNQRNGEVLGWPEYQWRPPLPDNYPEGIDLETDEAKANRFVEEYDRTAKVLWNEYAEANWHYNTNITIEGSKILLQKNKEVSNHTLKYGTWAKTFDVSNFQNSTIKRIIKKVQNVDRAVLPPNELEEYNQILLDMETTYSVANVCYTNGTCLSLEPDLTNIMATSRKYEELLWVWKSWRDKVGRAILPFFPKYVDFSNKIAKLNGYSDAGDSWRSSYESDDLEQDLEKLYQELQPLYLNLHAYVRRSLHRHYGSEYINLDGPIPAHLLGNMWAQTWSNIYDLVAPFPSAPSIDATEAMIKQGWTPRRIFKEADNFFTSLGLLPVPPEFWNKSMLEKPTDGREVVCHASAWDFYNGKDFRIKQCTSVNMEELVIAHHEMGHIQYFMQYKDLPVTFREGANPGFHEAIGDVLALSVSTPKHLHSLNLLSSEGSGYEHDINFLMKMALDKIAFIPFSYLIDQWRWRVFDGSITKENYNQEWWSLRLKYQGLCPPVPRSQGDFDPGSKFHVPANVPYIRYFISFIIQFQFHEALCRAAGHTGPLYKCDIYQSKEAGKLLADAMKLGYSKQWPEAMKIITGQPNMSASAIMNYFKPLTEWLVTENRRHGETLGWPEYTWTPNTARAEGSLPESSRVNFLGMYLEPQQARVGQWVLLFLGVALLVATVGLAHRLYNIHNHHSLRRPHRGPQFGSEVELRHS
Put plainly: Inhibitory activity against Angiotensin I converting enzyme (ACE) from rat cortex brain membrane. Put shortly: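 Enzyme source was human serum (diluted 1:5) or rat cortex brain membrane suspension, in 70 mM potassium phosphate pH 8.3 with 300 mM NaCl. Compound (10^-3 to 10^-8 M) preincubated 20 min at 37 °C, then 25 µM Hip-His-Leu added for 120 min; stopped with NaOH.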

For assay [3], the target named is T2, Neprilysin (Rattus norvegicus, UniProt P07861).
T2 sequence (P07861 whole entry): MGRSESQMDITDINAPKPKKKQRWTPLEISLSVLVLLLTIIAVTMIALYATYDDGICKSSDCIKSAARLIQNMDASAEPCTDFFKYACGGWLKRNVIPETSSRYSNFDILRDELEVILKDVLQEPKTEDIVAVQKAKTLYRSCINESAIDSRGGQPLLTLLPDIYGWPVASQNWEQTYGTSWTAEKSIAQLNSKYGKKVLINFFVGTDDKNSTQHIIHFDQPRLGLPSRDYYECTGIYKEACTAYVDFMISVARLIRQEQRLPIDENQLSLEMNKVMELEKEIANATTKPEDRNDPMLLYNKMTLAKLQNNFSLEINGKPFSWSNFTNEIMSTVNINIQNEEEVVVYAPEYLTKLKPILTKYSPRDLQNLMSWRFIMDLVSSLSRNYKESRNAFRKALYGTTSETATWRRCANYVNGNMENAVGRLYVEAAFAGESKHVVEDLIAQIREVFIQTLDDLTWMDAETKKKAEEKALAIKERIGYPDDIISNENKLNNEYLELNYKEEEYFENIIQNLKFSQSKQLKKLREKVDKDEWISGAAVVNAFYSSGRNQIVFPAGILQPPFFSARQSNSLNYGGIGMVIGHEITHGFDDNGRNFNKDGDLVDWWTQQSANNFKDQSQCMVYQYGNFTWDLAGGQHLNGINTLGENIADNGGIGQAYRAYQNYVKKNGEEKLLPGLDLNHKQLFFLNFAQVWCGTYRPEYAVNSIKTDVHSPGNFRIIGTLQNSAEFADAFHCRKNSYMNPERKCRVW
Put plainly: Inhibitory activity against neutral endopeptidase (NEP) from rat cortex brain membrane. Put shortly:
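Rat cortex brain membrane suspension in 50 mM Tris-HCl pH 7.5, with six to eight inhibitor concentrations (10^-2 to 10^-6 M). Preincubated 20 min at 37 °C, then Suc-Ala-Ala-Phe-MCA (20 µM final) added for 120-180 min at 37 °C; stopped with pH 4.0 acetate. Released 4-methylcoumarinyl-7-amine read at Ex 383/Em 455 nm; % inhibition versus control; IC50.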

Assay [4] deals with Neprilysin (Homo sapiens, UniProt P08473). Put plainly: Inhibitory activity against neutral endopeptidase (NEP) from human blood serum. A digest of the protocol:
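Human serum (diluted 1:5) as enzyme source, with the test compound at six to eight concentrations from 10^-2 to 10^-6 M, in 50 mM Tris-HCl pH 7.5. Preincubated 20 min at 37 °C. Suc-Ala-Ala-Phe-MCA added (20 µM final) and incubated 120-180 min at 37 °C. Stopped with 20 mM sodium acetate pH 4.0. Released 4-methylcoumarinyl-7-amine read at Ex 383/Em 455 nm. Percent inhibition taken against the no-inhibitor control; IC50 derived.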

For assay [5], the target named is Angiotensin-converting enzyme (Bos taurus) (UniProt P12820). In words: Inhibitory activity of compound at 1*10e-4 M against Angiotensin I converting enzyme (ACE) from bovine kidney.
Angiotensin-converting enzyme (Bos taurus), sequence (P12820 whole entry, looked up): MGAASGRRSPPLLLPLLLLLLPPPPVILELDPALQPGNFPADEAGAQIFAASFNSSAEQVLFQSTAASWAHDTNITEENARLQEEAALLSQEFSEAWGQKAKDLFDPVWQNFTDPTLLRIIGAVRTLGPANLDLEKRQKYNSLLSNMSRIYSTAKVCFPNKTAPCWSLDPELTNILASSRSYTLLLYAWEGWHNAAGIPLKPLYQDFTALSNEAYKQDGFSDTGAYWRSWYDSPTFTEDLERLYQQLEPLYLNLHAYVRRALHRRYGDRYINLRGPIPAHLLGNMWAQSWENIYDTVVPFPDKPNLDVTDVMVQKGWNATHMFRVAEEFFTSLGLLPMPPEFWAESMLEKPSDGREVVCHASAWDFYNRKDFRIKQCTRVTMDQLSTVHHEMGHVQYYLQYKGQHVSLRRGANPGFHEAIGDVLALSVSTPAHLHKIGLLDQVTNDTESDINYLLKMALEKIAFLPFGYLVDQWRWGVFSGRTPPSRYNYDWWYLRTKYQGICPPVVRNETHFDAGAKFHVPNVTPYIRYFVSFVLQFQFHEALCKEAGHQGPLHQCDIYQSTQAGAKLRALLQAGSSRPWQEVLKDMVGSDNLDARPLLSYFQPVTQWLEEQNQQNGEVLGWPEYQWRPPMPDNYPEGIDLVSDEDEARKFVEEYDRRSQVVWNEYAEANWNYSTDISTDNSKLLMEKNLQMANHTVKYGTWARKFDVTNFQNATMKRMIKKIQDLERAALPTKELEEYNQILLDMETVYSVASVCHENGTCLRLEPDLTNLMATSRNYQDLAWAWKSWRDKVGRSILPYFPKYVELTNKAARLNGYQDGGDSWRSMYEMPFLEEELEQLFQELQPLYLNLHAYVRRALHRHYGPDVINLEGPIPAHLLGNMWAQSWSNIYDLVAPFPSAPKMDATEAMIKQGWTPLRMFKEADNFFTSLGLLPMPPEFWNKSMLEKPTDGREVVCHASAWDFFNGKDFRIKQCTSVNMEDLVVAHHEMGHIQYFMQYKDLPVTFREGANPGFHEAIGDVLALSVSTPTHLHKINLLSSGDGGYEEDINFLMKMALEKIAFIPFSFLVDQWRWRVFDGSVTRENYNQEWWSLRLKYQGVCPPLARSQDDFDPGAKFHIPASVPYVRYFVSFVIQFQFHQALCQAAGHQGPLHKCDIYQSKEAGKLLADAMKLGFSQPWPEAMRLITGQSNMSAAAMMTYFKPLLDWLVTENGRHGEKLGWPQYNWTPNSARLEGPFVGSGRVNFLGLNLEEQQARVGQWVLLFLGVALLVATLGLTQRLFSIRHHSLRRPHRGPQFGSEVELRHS

Neprilysin (Homo sapiens, UniProt P08473), sequence (P08473 whole entry): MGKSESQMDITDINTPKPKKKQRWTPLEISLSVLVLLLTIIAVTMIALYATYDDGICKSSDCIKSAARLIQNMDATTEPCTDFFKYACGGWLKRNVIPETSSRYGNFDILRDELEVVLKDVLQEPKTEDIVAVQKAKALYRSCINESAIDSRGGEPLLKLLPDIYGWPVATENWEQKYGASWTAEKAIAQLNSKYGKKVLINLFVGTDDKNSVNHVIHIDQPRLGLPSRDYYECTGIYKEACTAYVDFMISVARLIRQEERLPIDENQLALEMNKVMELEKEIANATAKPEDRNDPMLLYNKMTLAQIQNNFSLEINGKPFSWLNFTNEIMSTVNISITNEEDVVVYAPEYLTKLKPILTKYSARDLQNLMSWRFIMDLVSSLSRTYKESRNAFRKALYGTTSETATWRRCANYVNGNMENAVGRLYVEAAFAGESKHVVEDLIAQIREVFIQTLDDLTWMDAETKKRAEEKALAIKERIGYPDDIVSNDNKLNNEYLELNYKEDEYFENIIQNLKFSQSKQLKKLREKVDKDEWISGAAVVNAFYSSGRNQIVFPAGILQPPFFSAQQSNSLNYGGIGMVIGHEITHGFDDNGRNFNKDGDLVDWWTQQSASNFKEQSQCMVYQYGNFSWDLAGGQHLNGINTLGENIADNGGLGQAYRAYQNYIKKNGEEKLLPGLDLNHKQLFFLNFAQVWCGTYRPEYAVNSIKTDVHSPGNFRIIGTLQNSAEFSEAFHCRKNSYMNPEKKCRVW
Angiotensin-converting enzyme (Homo sapiens, UniProt P12821), sequence (P12821 whole entry): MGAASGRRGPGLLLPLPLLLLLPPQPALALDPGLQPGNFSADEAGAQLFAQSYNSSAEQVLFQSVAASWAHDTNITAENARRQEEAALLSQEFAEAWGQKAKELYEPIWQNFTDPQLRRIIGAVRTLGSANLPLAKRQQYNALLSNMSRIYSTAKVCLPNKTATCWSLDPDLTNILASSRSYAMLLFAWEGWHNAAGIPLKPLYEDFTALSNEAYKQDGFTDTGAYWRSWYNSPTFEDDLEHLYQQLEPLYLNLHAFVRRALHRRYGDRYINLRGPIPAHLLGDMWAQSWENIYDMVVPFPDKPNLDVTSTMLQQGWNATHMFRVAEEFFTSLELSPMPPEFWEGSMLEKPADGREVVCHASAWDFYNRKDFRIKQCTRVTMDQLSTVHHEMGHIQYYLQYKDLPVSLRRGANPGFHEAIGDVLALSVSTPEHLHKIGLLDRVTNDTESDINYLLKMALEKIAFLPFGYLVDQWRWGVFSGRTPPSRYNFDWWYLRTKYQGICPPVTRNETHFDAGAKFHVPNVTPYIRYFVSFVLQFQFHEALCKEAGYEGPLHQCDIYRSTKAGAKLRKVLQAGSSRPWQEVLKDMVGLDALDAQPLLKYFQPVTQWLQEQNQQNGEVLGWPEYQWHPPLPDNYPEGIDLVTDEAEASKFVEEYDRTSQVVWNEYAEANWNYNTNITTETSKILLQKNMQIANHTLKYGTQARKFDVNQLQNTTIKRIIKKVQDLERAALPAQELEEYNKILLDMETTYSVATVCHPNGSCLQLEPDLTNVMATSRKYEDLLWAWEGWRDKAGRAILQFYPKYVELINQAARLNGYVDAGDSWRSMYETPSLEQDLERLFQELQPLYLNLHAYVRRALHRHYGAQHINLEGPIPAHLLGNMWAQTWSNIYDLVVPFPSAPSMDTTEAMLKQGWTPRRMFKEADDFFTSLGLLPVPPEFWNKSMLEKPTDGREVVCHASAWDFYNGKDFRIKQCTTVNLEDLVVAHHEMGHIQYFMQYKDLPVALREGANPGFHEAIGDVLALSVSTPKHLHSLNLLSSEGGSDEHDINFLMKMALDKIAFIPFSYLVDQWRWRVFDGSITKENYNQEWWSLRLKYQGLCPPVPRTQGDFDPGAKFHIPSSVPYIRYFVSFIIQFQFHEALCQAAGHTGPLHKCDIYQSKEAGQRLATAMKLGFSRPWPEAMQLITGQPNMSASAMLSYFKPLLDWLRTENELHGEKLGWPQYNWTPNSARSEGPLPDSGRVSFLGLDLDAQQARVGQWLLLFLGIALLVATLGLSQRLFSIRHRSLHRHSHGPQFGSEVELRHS

As to `CC1CCCC(C(=O)O)N1C(=O)CCS` (configuration not stated), the values for the IC50 (in assay [1]; in assay [2]; on Neprilysin [3]) were 0.02 µM, 0.1 µM and 2000 µM, respectively.
With `CC(=O)SCC(C)C(=O)Nc1ccccc1` (configuration not stated), the IC50 was 2 µM in assay [1], 1 µM in assay [2], 200 µM on Neprilysin [3] and 20 µM at Neprilysin [4].
As to `O=C(O)CCCNCP(=O)(O)CCc1ccccc1`, the concentration for half-maximal inhibition (IC50) in assay [1] stood at 100 µM; in assay [2] it was 100 µM; on Neprilysin [3], 2000 µM. Also, the inhibition in assay [5] turned out to be 18%.
As for `CC(C)C[C@H](NP(=O)(O)O[C@@H]1O[C@@H](C)[C@H](O)[C@@H](O)[C@H]1O)C(=O)N[C@@H](Cc1c[nH]c2ccccc12)C(=O)O` [PHOSPHORAMIDON], the IC50 was 0.2 µM on Neprilysin [3] and 0.1 µM at Neprilysin [4].
`CC(=O)SCC(C)C(=O)NCc1ccccc1` (configuration not stated): the IC50 was 200 µM in assay [1], 100 µM in assay [2], 200 µM against Neprilysin [3] and 20 µM at Neprilysin [4].
